Bioassay records as filed in PubChem.
The list is not random: actives were taken first. Their share in the collection is about 2%.
EBI2 antag: antagonists of human EBI2 receptor | 360,000 tested, 0.81% active | inhibition, % at 5 µM | AID 651636 | P32249 | EBI2 beta-arrestin recruitment, luminescence, 7a,25-OHC stimulated; in the data active means inhibition above about 38%;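 further: enzyme fragment complementation signal reports receptor beta-arrestin coupling in cells; 0% = agonist plus DMSO wells and 100% = wells without agonist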
CXCR6 inh: inhibitors of human CXCR6 receptor; O00574; CHO-K1 PathHunter CXCR6 beta-arrestin, luminescence; inhibition, % at 20 µM; 360,000 tested, 0.36% active; AID 602244; in the data active means inhibition above about 34%, passing the limit was not always enough;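 further: antagonist mode with CXCL16 agonist at 10 nM final; 0% = 10 nM CXCL16 with DMSO and 100% = unstimulated wells without agonist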
Target sequence (O00574 whole entry, looked up): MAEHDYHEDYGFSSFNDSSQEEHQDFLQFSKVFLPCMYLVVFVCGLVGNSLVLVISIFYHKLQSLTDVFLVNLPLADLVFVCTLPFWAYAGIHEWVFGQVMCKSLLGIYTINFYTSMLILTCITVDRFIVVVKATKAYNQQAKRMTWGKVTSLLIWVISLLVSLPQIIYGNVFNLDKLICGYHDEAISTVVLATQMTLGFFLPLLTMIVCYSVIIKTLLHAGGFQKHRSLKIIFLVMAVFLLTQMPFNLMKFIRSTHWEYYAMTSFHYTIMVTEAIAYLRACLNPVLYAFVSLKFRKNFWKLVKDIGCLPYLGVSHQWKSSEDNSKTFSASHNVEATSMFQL
GAA850 FXN act: activators of GAA850 frataxin (FXN) promoter. activation, % at 6 µM. 360,000 tested, 0.56% active. HEK293 lucGAA850 FXN promoter luciferase reporter, 24 h; percent of 10 µM SAHA response;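 active means activation above the average of all compounds screened plus 3 SD, cutoff fixed separately per campaign, cut at about 7.5% in these data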;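 further: 0% = DMSO wells and 100% = 10 µM SAHA wells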
APJ antagonist: blocks the human apelin receptor APJ. CHO-K1 APJ beta-arrestin complementation, luminescence. inhibition, % at 20 µM. 330,000 tested, 0.32% active;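 active means inhibition above about 40% at 20 µM, limit read from the data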;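 further: cells challenged with 10 nM apelin-13 agonist together with compound; plate controls were apelin-13 plus DMSO wells for no effect and DMSO wells lacking apelin-13 for full effect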
APJ ag: APJ receptor agonism. 330,000 tested, 0.11% active. P35414. CHO-K1 APJ PathHunter beta-arrestin, luminescence; 0% DMSO wells, 100% apelin. activation, % at 20 µM;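 active means activation more than six SD over the plate average, tested at 20 µM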;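 further: 0% = DMSO alone and 100% = apelin-13 at 10 nM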
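Incubation: overnight seeding, 90 min compound at 25 °C, 1 h detection; test system: PathHunter CHO-K1 APJ (AGTRL-1) beta-arrestin reporter cells; amount: 1000 cells/well; doses: one dose, 20 µM compound, 1% DMSO; measured by: beta-gal luminescence; measure: agonist-driven arrestin binding to APJ; benchmarks: negative DMSO alone, positive Apelin-13 at 10 nM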
CCR6 antagonist: CCR6 (human) receptor antagonism. 340,000 tested, 0.49% active. inhibition, % at 20 µM. P51684. CHO-K1 CCR6 PathHunter beta-arrestin, luminescence, CCL20-stimulated;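 active means compounds whose inhibition of the agonist-driven luminescence signal at 20 µM reaches about 50%, limit read from the data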;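 further: cells stimulated with CCL20 at 14 nM final; plate controls were DMSO with CCL20 for no effect and DMSO without agonist for full effect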
Numbers without * were called inactive.

What do the screens show for `N#C/C(=C\c1ccc(-c2ccc([N+](=O)[O-])cc2)o1)C(=O)Nc1nc(-c2cccs2)cs1`?
EBI2 antag: 16; CXCR6 inh: 34; GAA850 FXN act: 2; APJ antagonist: 18; APJ ag: -3; CCR6 antagonist: 58*

Results for CCOC(=O)N1CCN(C(=O)c2ccc(Cn3c(=S)[nH]c4cc(OCC)c(OCC)cc4c3=O)cc2)CC1 ?
EBI2 antag: -34; CXCR6 inh: -8; GAA850 FXN act: -2; APJ antagonist: -4; APJ ag: 27*; CCR6 antagonist: -29

Results for CC(=O)OCC=C1CCC2C3CC(C)C4=CC(=O)CCC4(C)C3C(O)CC12C (centres undefined) ?
EBI2 antag: 16; CXCR6 inh: -6; GAA850 FXN act: -2; CCR6 antagonist: 0

What do the screens show for `N#C/C(=C/c1ccc(-c2cccc([N+](=O)[O-])c2)o1)C(=O)Nc1nc(-c2cccs2)cs1`?
EBI2 antag: 7; CXCR6 inh: 22; GAA850 FXN act: 3; CCR6 antagonist: 69*

What do the screens show for `COc1ccccc1-c1cc(C(F)(F)F)nc(S(=O)(=O)CCCC(=O)NCc2ccc(F)cc2)n1`?
EBI2 antag: 9; CXCR6 inh: 40*; GAA850 FXN act: -1; APJ antagonist: 8; APJ ag: 0; CCR6 antagonist: 23

How did CSCC[C@@H](CO)NC(=O)[C@H]1O[C@@H](n2ccc(N)nc2=O)[C@H](O)[C@@H]1O do in these assays?
EBI2 antag: -6; CXCR6 inh: -4

How did O=C(/C=C/[C@H]1O[C@@H](n2ccc(=O)[nH]c2=O)[C@H](O)[C@@H]1O)NCc1cccc2ccccc12 do in these assays?
EBI2 antag: -11; CXCR6 inh: 1

Results for Cc1ccc(F)c(S(=O)(=O)NC(=O)C2(C)CCN2C(=O)Cc2ccc(-c3ccccc3)cc2)c1 (centres undefined) ?
EBI2 antag: -9; CXCR6 inh: -2; GAA850 FXN act: 1

How did COc1ccc(N=Nc2nc(-c3ccccc3)c(-c3ccccc3)[nH]2)cc1 do in these assays?
EBI2 antag: 35; CXCR6 inh: 28; GAA850 FXN act: 0; APJ antagonist: -10; APJ ag: 0; CCR6 antagonist: 42

How did NC(Cc1ccc(C(F)(F)F)cc1)c1csc(Nc2cc(Oc3ccccc3)ncn2)n1 (centres undefined) do in these assays?
EBI2 antag: 6; CXCR6 inh: -17; GAA850 FXN act: 0

What do the screens show for `CC1CCC/C(=C\c2ccc(O)cc2)C1=O` (centres undefined)?
EBI2 antag: 12; CXCR6 inh: -9; GAA850 FXN act: 0; APJ antagonist: 6; APJ ag: 0; CCR6 antagonist: 3

What do the screens show for `CS(=O)(=O)c1ccc(C(=O)OCC(=O)NC23CC4CC(CC(C4)C2)C3)cc1[N+](=O)[O-]`?
EBI2 antag: 65*; CXCR6 inh: 10; GAA850 FXN act: 12*; APJ antagonist: 24; APJ ag: 5; CCR6 antagonist: 47

How did COc1cc(CCC(=O)OCC(=O)Nc2cc(S(=O)(=O)N3CCOCC3)ccc2Cl)cc(OC)c1OC do in these assays?
EBI2 antag: -2; CXCR6 inh: 0; GAA850 FXN act: 3; CCR6 antagonist: 6

How did Cc1ccc(C(=O)c2c(C)oc3c2C(=O)C(=O)c2ccccc2-3)cc1 do in these assays?
EBI2 antag: -22; CXCR6 inh: 32; GAA850 FXN act: -6; APJ antagonist: -23; APJ ag: 14*; CCR6 antagonist: 72*

Results for N#CC(C(=S)Nc1ccccc1)c1nc2ccccc2[nH]1 (centres undefined) ?
EBI2 antag: 2; CXCR6 inh: -4; GAA850 FXN act: 2; APJ antagonist: 24; APJ ag: -3; CCR6 antagonist: 30

What do the screens show for `O=C(Nc1cccc(Cl)c1)c1cc(N=Nc2ccc([N+](=O)[O-])cc2Cl)ccc1O`?
EBI2 antag: 13; CXCR6 inh: 64*; GAA850 FXN act: 1; APJ antagonist: 56*; APJ ag: -11; CCR6 antagonist: 100*

Results for O=S1(=O)CCOCCCN1Cc1ccccc1Br ?
EBI2 antag: -4; CXCR6 inh: 0; GAA850 FXN act: -1; APJ antagonist: 8; APJ ag: 2; CCR6 antagonist: 7

What do the screens show for `Cc1c(C(=O)N2CCN(C/C=C/c3ccccc3)CC2)oc2c(F)cccc12`?
EBI2 antag: 32; CXCR6 inh: 3; GAA850 FXN act: 1; APJ antagonist: -8; APJ ag: -4; CCR6 antagonist: 13

Results for Cc1ccc(C(=O)N/C(=C\c2ccc(-c3ccc(Br)cc3)o2)C(=O)NCCCN(C)C)cc1 ?
EBI2 antag: -16; CXCR6 inh: 12; GAA850 FXN act: 2; APJ antagonist: 18; APJ ag: -1; CCR6 antagonist: 70*

Results for CC1CCN(Cc2c(C(=O)N/N=C/c3cc(Cl)ccc3O)nnn2-c2nonc2N)CC1 ?
EBI2 antag: -15; CXCR6 inh: 5; GAA850 FXN act: -4; APJ antagonist: 8; APJ ag: 1; CCR6 antagonist: 50*

Results for Cc1[nH][nH]c(=O)c1C(c1c(C)[nH][nH]c1=O)c1cn(Cc2ccc(F)cc2)c2ccccc12 ?
EBI2 antag: 20; CXCR6 inh: 62*; GAA850 FXN act: -2; CCR6 antagonist: 79*

How did Cc1ccc(C(=O)CCC(=O)Nc2ccccc2C)cc1C do in these assays?
EBI2 antag: -9; CXCR6 inh: -1; GAA850 FXN act: -1; APJ antagonist: 1; APJ ag: -1; CCR6 antagonist: 14

What do the screens show for `COc1cc(/C=C2\SC(=S)N(Nc3ccccc3)C2=O)cc(OC)c1OC`?
EBI2 antag: 11; CXCR6 inh: 0; GAA850 FXN act: 2; APJ antagonist: -9; APJ ag: 1; CCR6 antagonist: 51*

What do the screens show for `C=CCn1c(SCc2ccc(Cl)cc2)nc2c1c(=O)[nH]c(=O)n2C`?
EBI2 antag: 4; CXCR6 inh: 4; GAA850 FXN act: 6; APJ antagonist: -1; APJ ag: 1; CCR6 antagonist: -15

Results for CCOC(=O)C1(CC)Oc2ccccc2C(c2ccc(OC)cc2)=C1C(=O)OC (centres undefined) ?
EBI2 antag: 14; CXCR6 inh: 48*; GAA850 FXN act: -2; CCR6 antagonist: 28

How did O=C(c1sccc1Br)N1CCN(Cc2ccc3c(c2)OCO3)CC1 do in these assays?
EBI2 antag: 5; CXCR6 inh: 0; GAA850 FXN act: -1; APJ antagonist: -4; APJ ag: -2; CCR6 antagonist: 6

Results for O=[N+]([O-])c1ccc(NNC(=S)Nc2ccc(F)cc2)cc1 ?
EBI2 antag: 3; CXCR6 inh: 25; GAA850 FXN act: -1; APJ antagonist: 22; APJ ag: 0; CCR6 antagonist: 68*

Results for O=C(NCCc1c[nH]c2ccccc12)c1ccc2c(c1)OCO2 ?
EBI2 antag: -2; CXCR6 inh: 6; GAA850 FXN act: 2; APJ antagonist: 9; APJ ag: -2; CCR6 antagonist: 17

Results for Cc1ccc(CN(C)C(=O)c2cc(COc3cccc(C(F)(F)F)c3)on2)o1 ?
EBI2 antag: 7; CXCR6 inh: 2; GAA850 FXN act: 3; APJ antagonist: 2; APJ ag: 6; CCR6 antagonist: 12
